Data set [1] deals with Plasmodium cynomolgi. The data set can be described thus: Antimalarial activity against Plasmodium cynomolgi infected in rhesus monkey assessed as delay in patency time at 0.316 mg/kg, po administered one day before infection, on day of infection followed by 1 day post infection. Format: functional. An outline of the steps: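 Rhesus monkeys challenged with P. cynomolgi sporozoites. Oral dosing on days −1, 0 and 1 in HECT or MC vehicle, with dose in (mg/kg)/day. Read-out is the first day of patency and the delay in patency relative to vehicle-treated controls.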

The test system of data set [2] is Rhesus monkey. Put plainly: Drug uptake in rhesus monkey after 24 hrs relative to control. The class given is ADME, organism-based, Macaca mulatta. The settings on record: in vivo.
Data set [3] is described as follows: Half life in po dosed rhesus monkey. Format: ADME, organism-based, Macaca mulatta. The settings on record: in vivo.
Data set [4] has as its system Rhesus monkey. The data set can be described thus: Drug uptake in im dosed rhesus monkey assessed as 1-(3,4-dichlorophenyl)-2-(1-isopropyl-4,5-dioxo-4,5-dihydro-1H-imidazol-2-yl)guanidine measured after 24 hrs. The class given is ADME, organism-based, Macaca mulatta. The note with it: in vivo.
Data set [5] has as its system Rhesus monkey. Put plainly: Drug uptake in po dosed rhesus monkey assessed as 1-(3,4-dichlorophenyl)-2-(1-isopropyl-4,5-dioxo-4,5-dihydro-1H-imidazol-2-yl)guanidine measured after 24 hrs. The note with it: in vivo. Format: ADME, organism-based, Macaca mulatta.
A short description of data set [6]: Half life in im dosed rhesus monkey. The note with it: in vivo. The class given is ADME, organism-based, Macaca mulatta.
For data set [7], the system named is Rhesus monkey. Put plainly: Drug uptake in po dosed rhesus monkey measured after 24 hrs. The class given is ADME, organism-based, Macaca mulatta. The settings on record: in vivo.
Data set [8] has as its system Rhesus monkey. Put plainly: Drug uptake in im dosed rhesus monkey measured after 24 hrs. Format: ADME, organism-based, Macaca mulatta. The settings on record: in vivo.
Data set [9] deals with Plasmodium cynomolgi. The data set can be described thus: Antimalarial activity against Plasmodium cynomolgi infected in rhesus monkey assessed as time delayed in relapse of patency at 10 mg/kg/day, po administered for 7 days. The class given is functional. The gist of the method:
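Rhesus monkeys that developed P. cynomolgi parasitemia in the prophylaxis test were used once parasitemia reached 5000 parasites/mm³. Oral chloroquine 10 (mg/kg)/day was given for 7 days, with test agent given alongside. Relapse was monitored. Monkeys with no relapse after 100 days were counted as radically cured. Relapsing controls were retreated with chloroquine and followed for a second relapse.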

The structures appear in SMILES notation.

With `COc1cc(C)c2c(Oc3cccc(C(F)(F)F)c3)c(OC)cc(NC(C)CCCN)c2n1` (centres undefined) [TAFENOQUINE], the Time in the data set with Plasmodium cynomolgi [1] is 2 days.

With `CC(C)N1C(=O)C(=O)NC1=NC(=NC(=O)OC(C)(C)C)Nc1ccc(Cl)c(Cl)c1`, the Ratio in the data set on Rhesus monkey [2] is listed as 10. The half-life in data set [3] was 8.9 h; in [6], 70.5 h. The Drug uptake is 4% in the data set with Rhesus monkey [4], 4% in the data set with Rhesus monkey [5], 86% in the data set on Rhesus monkey [7] and 96% in the data set on Rhesus monkey [8].

Take `CCN(CC)CCCC(C)Nc1ccnc2cc(Cl)ccc12` (centres undefined) [CHLOROQUINE]: in the data set with Plasmodium cynomolgi [9], the Time was 11 days.

(Values after ChEMBL document CHEMBL1828547, “Synthesis and antimalarial activity of 2-guanidino-4-oxoimidazoline derivatives” (J Med Chem, 2011).)
